From ChEMBL document CHEMBL1255334
Calls of active or inactive are those of the source. The rule behind the calls is not given here.

Experiments:
Type in all cases: functional, organism-based
[1] = system: Mycobacterium tuberculosis; test: Antibacterial activity against Mycobacterium tuberculosis containing PZase Val(155)>Gly mutant assessed as at 100 mg/liter
Summary of the method: (§1)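 Clinical M. tuberculosis isolates first grown on Löwenstein-Jensen medium 3 to 4 weeks at 37°C. Radiometric BACTEC 460 test in acidified PZA test medium. Inoculum: ~McFarland 1 suspension grown in 12B medium until growth index (GI) >300. Paired vials per strain: drug-free control and PZA 100 mg/liter. Read when control GI reached 200. Resistant if PZA-vial GI >11% of control GI, susceptible if <9%.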

[2] = system: Mycobacterium tuberculosis; test: Antibacterial activity against Mycobacterium tuberculosis containing pncA gene with C insertion between nucleotide -3 and -2 assessed as at 100 mg/liter; summary of the method: as §1
[3] = system: Mycobacterium tuberculosis; test: Antibacterial activity against Mycobacterium tuberculosis containing PZase Val(125)>Asp mutant assessed as at 100 mg/liter; summary of the method: as §1
[4] = system: Mycobacterium tuberculosis; test: Antibacterial activity against Mycobacterium tuberculosis containing PZase Thr(142)>Lys mutant assessed as at 100 mg/liter; summary of the method: as §1
[5] = system: Mycobacterium tuberculosis; test: Antibacterial activity against Mycobacterium tuberculosis containing PZase Cys(138)>Tyr mutant assessed as at 100 mg/liter; summary of the method: as §1
[6] = system: Mycobacterium tuberculosis; test: Antibacterial activity against Mycobacterium tuberculosis containing PZase Pro(54)>Ser mutant assessed as at 100 mg/liter; summary of the method: as §1
[7] = system: Mycobacterium tuberculosis; test: Antibacterial activity against Mycobacterium tuberculosis containing PZase Ile(6)>Thr mutant assessed as at 100 mg/liter; summary of the method: as §1
[8] = system: Mycobacterium tuberculosis; test: Antibacterial activity against Mycobacterium tuberculosis containing PZase Ser(67)>Pro mutant assessed as at 100 mg/liter; summary of the method: as §1
[9] = system: Mycobacterium tuberculosis; test: Antibacterial activity against Mycobacterium tuberculosis containing PZase Tyr(103)>His mutant assessed as at 100 mg/liter; summary of the method: as §1
[10] = system: Mycobacterium tuberculosis; test: Antibacterial activity against Mycobacterium tuberculosis containing PZase Gly(132)>Ser mutant assessed as at 100 mg/liter; summary of the method: as §1
[11] = system: Mycobacterium tuberculosis; test: Antibacterial activity against Mycobacterium tuberculosis containing pncA gene with GG insertion between nt 391 and 392 assessed as at 100 mg/liter; summary of the method: as §1
[12] = system: Mycobacterium tuberculosis; test: Antibacterial activity against Mycobacterium tuberculosis containing PZase Met(175)>Thr mutant assessed as at 100 mg/liter; summary of the method: as §1
[13] = system: Mycobacterium tuberculosis; test: Antibacterial activity against Mycobacterium tuberculosis containing PZase Arg(123)>Pro mutant assessed as at 100 mg/liter; summary of the method: as §1
[14] = system: Mycobacterium tuberculosis; test: Antibacterial activity against Mycobacterium tuberculosis containing PZase Phe(58)>Leu mutant assessed as at 100 mg/liter; summary of the method: as §1
[15] = system: Mycobacterium tuberculosis; test: Antibacterial activity against Mycobacterium tuberculosis containing PZase Ser(65)>Ser mutant assessed as at 100 mg/liter; summary of the method: as §1
[16] = system: Mycobacterium tuberculosis; test: Antibacterial activity against Mycobacterium tuberculosis containing PZase Pro(54)>Leu mutant assessed as at 100 mg/liter; summary of the method: as §1
[17] = system: Mycobacterium tuberculosis; test: Antibacterial activity against Mycobacterium tuberculosis containing pncA gene with A(-11)>G mutation assessed as at 100 mg/liter; summary of the method: as §1
[18] = system: Mycobacterium tuberculosis; test: Antibacterial activity against Mycobacterium tuberculosis containing PZase Thr(47)>Ala mutant assessed as at 100 mg/liter; summary of the method: as §1
[19] = system: Mycobacterium tuberculosis; test: Antibacterial activity against Mycobacterium tuberculosis containing pncA gene with C(174)>G mutation assessed as at 100 mg/liter; summary of the method: as §1
[20] = system: Mycobacterium tuberculosis; test: Antibacterial activity against Mycobacterium tuberculosis containing PZase Leu(172)>Pro mutant assessed as at 100 mg/liter; summary of the method: as §1
[21] = system: Mycobacterium tuberculosis; test: Antibacterial activity against Mycobacterium tuberculosis containing PZase Trp(68)>Arg mutant assessed as at 100 mg/liter; summary of the method: as §1
[22] = system: Mycobacterium tuberculosis; test: Antibacterial activity against Mycobacterium tuberculosis containing PZase with In-frame insertion between amino acids 148 and 149 assessed as at 100 mg/liter; summary of the method: as §1
[23] = system: Mycobacterium tuberculosis; test: Antibacterial activity against Mycobacterium tuberculosis containing PZase Ser(65)>Ser frameshift mutant assessed as at 100 mg/liter; summary of the method: as §1
[24] = system: Mycobacterium tuberculosis; test: Antibacterial activity against Mycobacterium tuberculosis containing pncA gene with G insertion between nucleotide -33 and -32 assessed as at 100 mg/liter; summary of the method: as §1
[25] = system: Mycobacterium tuberculosis; test: Antibacterial activity against Mycobacterium tuberculosis containing PZase Gly(132)>Ala mutant assessed as at 100 mg/liter; summary of the method: as §1
[26] = system: Mycobacterium tuberculosis; test: Antibacterial activity against Mycobacterium tuberculosis containing PZase Val(125)>Phe mutant assessed as at 100 mg/liter; summary of the method: as §1
[27] = system: Mycobacterium tuberculosis; test: Antibacterial activity against Mycobacterium tuberculosis containing PZase Ile(90)>Ser mutant assessed as at 100 mg/liter; summary of the method: as §1
[28] = system: Mycobacterium tuberculosis; test: Antibacterial activity against Mycobacterium tuberculosis containing PZase His(51)>Gln mutant assessed as at 100 mg/liter; summary of the method: as §1

Question: Which results are given for `NC(=O)c1cnccn1`?
Answer: Activity [1]: inactive; Activity [2]: Active; Activity [3]: inactive; Activity [4]: inactive; Activity [5]: inactive; Activity [6]: inactive; Activity [7]: inactive; Activity [8]: inactive; Activity [9]: inactive; Activity [10]: inactive; Activity [11]: inactive; Activity [12]: inactive; Activity [13]: inactive; Activity [14]: inactive; Activity [15]: Active; Activity [16]: inactive; Activity [17]: inactive; Activity [18]: inactive; Activity [19]: inactive; Activity [20]: inactive; Activity [21]: inactive; Activity [22]: inactive; Activity [23]: inactive; Activity [24]: Active; Activity [25]: inactive; Activity [26]: inactive; Activity [27]: inactive; Activity [28]: inactive
